Source: PubChem (several laboratories)
The list is not random: actives were taken first. Their share in the collection is about 5.1%.
APP 5'UTR act: APP 5'UTR luciferase reporter activation; SH-SY5Y APP 5'UTR luciferase reporter, luminescence; zero percent = DMSO vehicle wells; activation, % at 2 µM; 190,000 tested, 1% active;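 active = activation above a set limit, based on mean plus 3 SD of controls, cut at about 140% in these data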
STAT1 blocker: reduces IFN-gamma driven STAT1 reporter signal | NIH 3T3 STAT1-luciferase reporter, luminescence | inhibition, % at 5.5 µM | AID 920 | 200,000 tested, 0.35% active;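 active = inhibition above a set limit, the mean inhibition across all tested compounds plus 3 SD, cut at about 34% in these data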;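 also: 0% = IFN-gamma with DMSO and 100% = IFN-gamma with 300 µM nifuroxazide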
NF-kB neuron act: compounds increasing NF-kB expression in human neuronal cells. NF-kB reporter expression; active compounds read high. fold change at 12.5 µM. 190,000 tested, 1.6% active; in the data active = fold change above about 3.3
STAT3 blocker: STAT3 signaling inhibition; U3A cells, IL-6 STAT3-luciferase reporter, luminescence; host cell line lacks STAT1; inhibition, % at 5.5 µM; 190,000 tested, 0.89% active; AID 862;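 active = inhibition above the mean inhibition across all screened compounds plus 3 SD, cut at about 44% in these data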;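 also: 0% = DMSO only wells and 100% = 100 µM nifuroxazide control wells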
STAT1 act: STAT1 signaling activation; activation (% of control), % at 5.5 µM; NIH 3T3 STAT1-luciferase reporter, IFN-gamma, luminescence; 100% = IFN-gamma alone, no compound; 200,000 tested, 2.6% active;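 active = activation above the screen-wide mean activation plus 3 SD, cut at about 130% in these data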;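 also: raw ratio to IFN-gamma control signal so 100% means no change and 0% no light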
STAT3 activator: activators of IL-6 induced STAT3 signaling; U3A cells, IL-6 STAT3-luciferase reporter, luminescence; 100% = signal with IL-6 EC80 alone; activation (% of control), % at 5.6 µM; 190,000 tested, 0.91% active; AID 871;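 active = activation above the screen-wide mean of compound activation plus 3 SD, cut at about 130% in these data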;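 also: 0% = background luminescence of wells with medium and substrate only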
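Assay system – human STAT1-deficient U3A cells with stable STAT3-luciferase reporter · Also added – IL-6 (33 ng/mL) · Schedule – compound 1 h, then IL-6 6 h at 37 °C · Technique – reporter luminescence signal · Evaluation – % activation versus median of IL-6-stimulated wells · Benchmarks – IL-6-only wells as 100% reference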
STAT1 activ conf: confirmation of STAT1 signaling activators; shares compounds with STAT1 act; NIH 3T3 STAT1-luciferase reporter, IFN-gamma potentiation, luminescence; 100% = IFN-gamma EC80 alone, no compound; activation (% of control), % at 5.7 µM; 1,200 tested, 97% active; AID 1262;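 active = activation above a set limit carried over from the earlier primary STAT1 screen, cut at about 140% in these data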;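 also: simple ratio to median IFN-gamma plus DMSO wells so 0% means no light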
NFkB act: counter-screen for STAT1 activators: NF-kappaB activation; activation (% of control), % at 5.7 µM; HEK293T NF-kB luciferase reporter, TNF-alpha stimulated, luminescence; 100% = TNF-alpha with vehicle only; AID 1306; shares compounds with STAT1 act; 1,200 tested, 43% active;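 active = activation above the mean of solvent-only control wells plus 3 SD, set per campaign, cut at about 130% in these data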;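 also: TNF-alpha given at a submaximal dose yielding about 80% of full reporter signal; values are well signal over median control so 100% means no change and 0% no light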
STAT3 act STAT1c: counter-screen for STAT1 activators: human STAT3 activation. shares compounds with STAT1 act. U3A cells STAT3-luciferase reporter, IL-6, luminescence; cells lack STAT1; 100 = IL-6 alone, no compound effect. activation (% of control), % at 5.7 µM. 1,200 tested, 46% active. AID 1316;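 active = activation above the solvent-only control well mean plus 3 SD, set per plate batch, cut at about 110% in these data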;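 also: 0% = no luminescence and 100% = median IL-6 plus DMSO wells; higher means more STAT3 reporter activation so hits are non-selective activators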
Active calls of the source: *; nt = no result given.

SMILES | APP 5'UTR act | STAT1 blocker | NF-kB neuron act | STAT3 blocker | STAT1 act | STAT3 activator | STAT1 activ conf | NFkB act | STAT3 act STAT1c
Cc1ccc2oc(-c3ccc(NC(=O)CC(C)C)cc3)nc2c1 | 119 | -59 | 2.4 | 1 | 154* | 105 | 212* | 130 | 108
Cc1c(C(=O)OC2CCCC2C)[nH]c2c1C(=O)CCC2 (centres undefined) | 25 | -10 | 2 | 16 | 110 | 87 | nt | nt | nt
CCCN1CCN(C(=O)Cn2cccc2C(=O)c2ccccc2)CC1 | 8 | 1 | 0.93 | 3 | 99 | 103 | nt | nt | nt
Cc1cnc(C(=O)Nc2ccc(C(C)C)cc2)cn1 | 78 | -63 | 4.5* | 22 | 159* | 85 | 180* | 136* | 95
Cc1ccc(NC(=O)Nc2nnc(-c3ccccc3)o2)cc1 | 30 | -22 | 2.1 | 9 | 119 | 97 | nt | nt | nt
Cc1ccc(-n2ncc3c(NCc4ccco4)ncnc32)cc1C | 129 | -58 | 4.7* | 8 | 154* | 100 | 181* | 140* | 106
COc1ccc(-c2nn(-c3ccccc3)cc2N)cc1 | 79 | -68 | 4* | 5 | 165* | 96 | 159* | 120 | 164*
Cc1cc(C)cc(Nc2ncc3c(n2)CCCC3=O)c1 | 163* | -58 | 2.9 | 31 | 154* | 75 | 185* | 106 | 107
COc1ccc(Nc2nc(-c3cc4cccc(OC)c4oc3=O)cs2)cc1 | 24 | 8 | 1.3 | 30 | 92 | 75 | nt | nt | nt
Cn1c(SCCS(=O)(=O)c2ccc(Cl)cc2)nnc1-c1ccccc1 | -10 | -2 | 0.94 | 6 | 101 | 100 | nt | nt | nt
Cc1nn(-c2ccccc2)c(C)c1/C=C/C(=O)OCC(=O)Nc1ncc(C(F)(F)F)cc1Cl | 13 | 8 | 0.94 | 6 | 93 | 100 | nt | nt | nt
CCOc1ccc2nc(NC(=O)Nc3cccs3)sc2c1 | 216* | -92 | 9.5* | 12 | 184* | 89 | 253* | 149* | 121*
CC1=CN2C(=N)/C(=C/c3ccc(C)o3)C(=O)N=C2S1 | 161* | -111 | 4.3* | 6 | 201* | 91 | 249* | 141* | 104
COc1ccc2oc(=N)c(C(=O)Nc3ccccc3)cc2c1 | 133 | -69 | 5.2* | -12 | 162* | 111 | 196* | 138* | 136*
C=C(C)CN(CC)C(=O)CCc1nnc(CCCc2ccccc2)o1 | 85 | -61 | 2.4 | -11 | 154* | 114 | 172* | 133 | 123*
COc1ccc(NC(=S)Nc2ccc3nccnc3c2)cc1 | 24 | -59 | 0.98 | 6 | 153* | 99 | 141* | 109 | 99
CCn1c(=S)[nH]c2cc(S(=O)(=O)N3CCCCC3)ccc21 | 30 | 10 | 1.4 | 18 | 91 | 86 | nt | nt | nt
Cc1ccc(CN2C(=O)N/C(=C/c3ccc4c(c3)n(C)c(=O)n4C)C2=O)cc1 | -24 | 32 | 1.4 | 38 | 70 | 69 | nt | nt | nt
CCOC(=O)CSc1nc(-c2ccncc2)ccc1C#N | 185* | -64 | 8.9* | 1 | 159* | 104 | 190* | 131 | 106
CC(=Nc1ccccc1)c1sc2ccccc2c1O | 132 | -99 | 6.3* | -23 | 190* | 124 | 228* | 133* | 150*
O=C(Nc1ccc(N2CCCC2)cc1)c1ccc(Br)o1 | 57 | -72 | 2.9 | 19 | 166* | 87 | 217* | 134* | 103
COc1ccc(OC)c(-c2csc(N3CCC(c4ccccc4)CC3)n2)c1 | 6 | -6 | 1.9 | 7 | 104 | 97 | nt | nt | nt
Cc1ccc(C(=O)Nc2ccccc2C(=O)NC(C(=O)O)C(C)C)cc1 (centres undefined) | 7 | -11 | 1.9 | -5 | 110 | 107 | nt | nt | nt
O=C(Nc1nnc(CCN2CCCCC2)s1)c1ccccc1Cl | 9 | 4 | 0.9 | 10 | 96 | 94 | nt | nt | nt
Cc1cc(Cl)nc2c(C(C)C)cccc12 | 9 | 9 | 1 | 7 | 91 | 98 | nt | nt | nt
SMILES | APP 5'UTR act | STAT1 blocker | NF-kB neuron act | STAT3 blocker | STAT1 act | STAT3 activator | STAT1 activ conf | NFkB act | STAT3 act STAT1c
O/N=C/c1ccc(OCc2ccccc2)c(Br)c1 | 131 | -70 | 6.7* | -7 | 162* | 108 | 188* | 132 | 123*
N/C(=N\OC(=O)c1cccc(F)c1)c1ccccc1 | 94 | -73 | 2.4 | -6 | 166* | 116 | 169* | 123 | 114*
CCn1cc(C(=O)NCc2ccc3c(c2)OCO3)c(=O)c2cc(F)c(N3CCN(C(=O)c4ccco4)CC3)cc21 | -1 | 13 | 0.44 | 23 | 88 | 79 | nt | nt | nt
Oc1ccc(/C=N/Nc2ccc(C(F)(F)F)cn2)cc1 | 127 | -76 | 4.8* | 19 | 168* | 87 | 172* | 108 | 99
COc1ccc2c(c1OC)C(=O)OC2Nc1nc(-c2cc3ccccc3oc2=O)cs1 (centres undefined) | 153* | -92 | 6.7* | 24 | 182* | 80 | 195* | 117 | 102
COc1ccc2cc(N=Cc3nc(-c4ccc(C)cc4)oc3O)cnc2c1 | 3 | 0 | 1 | 10 | 100 | 95 | nt | nt | nt
COc1ccc(/C=C/c2nc3ccccc3n2Cc2ccc(OC)c(OC)c2)cc1 | 181* | -94 | 6.8* | -7 | 184* | 108 | 183* | 135* | 125*
Cc1ccc(-n2nnc(-c3ccnc4ccccc34)n2)cc1 | 111 | -58 | 4.2* | nt | 156* | nt | 183* | 136* | 104
COC(=O)c1ccc2c(=O)n(CCCCCC(=O)NCc3ccccn3)c(=O)[nH]c2c1 | -1 | -1 | 0.97 | 9 | 101 | 96 | nt | nt | nt
Cc1ccc(S(=O)(=O)NNC(=O)C(=O)NNS(=O)(=O)c2ccc(C)cc2)cc1 | 6 | 4 | 1.1 | 5 | 94 | 99 | nt | nt | nt
C/C(CC(=O)Nc1cc(C)cc(C)c1)=N\NC(=O)c1ccccn1 | 107 | -11 | 1.3 | 9 | 111 | 91 | nt | nt | nt
CC(=O)Nc1ccc2nc(NC(=O)COc3ccccc3C)sc2c1 | 16 | -13 | 0.73 | 10 | 111 | 101 | nt | nt | nt
Nc1nc(CCl)nc(Nc2ccccc2)n1 | 15 | -8 | 0.16 | 9 | 106 | 95 | nt | nt | nt
